From PubChem
A selection: hits, their analogues and other compounds. The true share with any hit is near 3.3%.
PRMT1 inh: inhibitors of human PRMT1. 1.3% of 370,000 active. recombinant PRMT1, activity-based probe fluorescence polarization. inhibition, % at 2.79 µM. Q99873;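 active = inhibition above about 21% made by adding two undisclosed values, limit read from the data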
Target sequence (Q99873 whole entry, looked up): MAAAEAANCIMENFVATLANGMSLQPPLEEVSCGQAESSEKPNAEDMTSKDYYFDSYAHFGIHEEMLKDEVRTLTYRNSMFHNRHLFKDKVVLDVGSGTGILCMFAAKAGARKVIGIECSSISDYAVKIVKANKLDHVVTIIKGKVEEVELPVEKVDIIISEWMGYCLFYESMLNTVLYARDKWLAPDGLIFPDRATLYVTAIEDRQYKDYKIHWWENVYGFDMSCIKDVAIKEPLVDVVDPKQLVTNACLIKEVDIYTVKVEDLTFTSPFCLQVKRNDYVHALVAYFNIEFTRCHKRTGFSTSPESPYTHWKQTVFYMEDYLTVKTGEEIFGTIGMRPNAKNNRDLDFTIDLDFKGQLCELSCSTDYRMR
rCAG binder-1: binds r(CAG) RNA repeats. 1.3% of 370,000 active. inhibition, % at 3 µM. r(CAG) RNA repeat, TO-PRO-1 dye displacement fluorescence. AID 651821;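 active = inhibition above the plate cutoff, the mean of all test compounds on that plate plus 3 SD, cut at about 35% in these data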;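 note: 0% = DMSO alone and 100% = 100 µM mitoxantrone as full dye displacement; higher means more dye released from RNA so lower well fluorescence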
SIAE inh: blocks human sialic acid acetylesterase | Q9HAT2 | 0.69% of 370,000 active | SIAE FP-Rh probe binding, fluorescence polarization | AID 1053197 | inhibition, % at 9.66 µM;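 active = inhibition above a cutoff: mean of compounds within the control limits plus 3 SD of those, cut at about 17% in these data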;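 note: 0% = plate median of compound wells and 100% = probe without SIAE protein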
TCR-CD3 inh: human TCR-CD3 binding inhibition; TAMRA-labeled TCR probe fluorescence, biochemical; inhibition, % at 9.4 µM; 0.37% of 360,000 active; in the data active = inhibition above about 19%;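 note: recombinant mutant TCR 2C K166C tagged with TAMRA read by polarization; 0% = receptor in buffer alone and 100% = receptor with positive control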
ABHD4 inh: ABHD4 (mouse) inhibition, primary FP screen; Q8VD66; purified mABHD4, FP-Rh probe fluorescence polarization; inhibition, % at 8.92 µM; AID 720543; 0.54% of 370,000 active;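 active = inhibition exceeding the mean over every tested compound plus 3 SD, cut at about 30% in these data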;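 note: 0% = plate median of compound wells and 100% = S159A mutant with DMSO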
Target sequence (Q8VD66 whole entry, looked up): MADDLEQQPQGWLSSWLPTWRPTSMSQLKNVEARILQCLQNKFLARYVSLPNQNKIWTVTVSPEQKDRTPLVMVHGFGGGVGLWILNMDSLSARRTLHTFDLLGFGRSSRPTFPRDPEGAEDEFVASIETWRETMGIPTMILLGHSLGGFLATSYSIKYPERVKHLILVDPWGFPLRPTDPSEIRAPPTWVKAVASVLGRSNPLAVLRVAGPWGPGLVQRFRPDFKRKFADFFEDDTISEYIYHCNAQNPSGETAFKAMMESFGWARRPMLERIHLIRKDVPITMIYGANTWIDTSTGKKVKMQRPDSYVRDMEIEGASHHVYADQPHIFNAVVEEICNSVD
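Assay system: mABHD4 protein; medium: HEPES pH 7.0, NaCl, Pluronic buffer; dosing: 8.92 µM, single dose; schedule: 45 min + 60 min at 25 °C; signal: FP readout, ex 525 nm / em 598 nm; read-out: normalized percent inhibition of probe labeling; repeats: single replicate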
rCAG binder conf: r(CAG) RNA repeat binding, confirmation | shares compounds with rCAG binder-1 | TO-PRO-1 dye displacement fluorescence | inhibition, % at 3 µM | 70% of 4,300 active | AID 652065;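 active = inhibition above a per-plate cutoff, the mean inhibition of sample wells plus 3 SD, cut at about 35% in these data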;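 note: loss of TO-PRO-1 fluorescence as compound displaces dye from 1x1 AA loop RNA; 0% = DMSO only wells and 100% = 100 µM mitoxantrone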
dCAG dye counter: DNA CAG dye complex inhibition counter-screen; shares compounds with rCAG binder-1; d(CAG) DNA oligo TO-PRO-1 dye displacement, fluorescence; inhibition, % at 3 µM; 94% of 4,300 active;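 active = inhibition above its plate's cutoff, the mean test-well inhibition plus 3 SD, cut at about 4.8% in these data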;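 note: 0% = DNA dye mix with DMSO and 100% = 100 µM mitoxantrone; hits displace the dye from DNA and so lower well fluorescence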
DNA CAG DR: disrupts DNA CAG TO-PRO-1 complex in dose response; AID 686960; shares compounds with rCAG binder-1; IC50, µM; DNA CAG/GTC duplex TO-PRO-1 dye displacement fluorescence; 20% of 250 active; in the data active = IC50 below about 10 µM
dCAG TOPRO ctr: counter-screen for rCAG binders: DNA CAG TO-PRO-1 complex inhibitors, late stage; shares compounds with rCAG binder-1; d(CAG) DNA duplex TO-PRO-1 dye displacement, fluorescence; IC50, µM; 80% of 30 active; AID 720649
rCAG binder-2: binds r(CAG) RNA repeats in late stage dose response; r(CAG) RNA TO-PRO-1 dye displacement, fluorescence; IC50, µM; AID 720651; 100% of 30 active; shares compounds with rCAG binder-1
Numbers without * were called inactive; i = inactive; / = no result given. Unless noted, the rule behind the calls is not given here.

SMILES	PRMT1 inh	rCAG binder-1	SIAE inh	TCR-CD3 inh	ABHD4 inh	rCAG binder conf	dCAG dye counter	others
CCc1cc(=O)oc2cc(C)c(CN3CCCC3)c(O)c12	14.0	35.6*	1.8	7.7	11.5	30.7	13.0*
O=C(O)CC/C(=N\Nc1ccc(S(=O)(=O)N2CCCC2)cc1[N+](=O)[O-])c1cccs1	-0.9	71.5*	-1.5	3.5	25.6	59.8*	22.1*
COC(=O)[C@H]1C[C@@]2(c3ccccc3)c3ccccc3N[C@H]2N1	-3.1	1.9	8.8	/	0.2	/	/
CCOC(=O)C1=CCN(S(=O)(=O)c2ccccc2C)C1c1cccc(C)c1 (stereo unspecified)	3.7	-0.3	1.2	-9.8	-10.8	/	/
CCc1nnc(NS(=O)(=O)c2ccc(NC(=O)c3ccc(Br)cc3)cc2)s1	-0.8	60.1*	-8.4	7.0	-15.5	52.9*	13.0*
O=C(NC1=N[C@@]2(C=C3CCCCC3n3c(=O)n(-c4ccccc4)c(=O)n32)CN1Cc1ccccc1)c1ccccc1 (stereo partly specified)	-0.5	41.7*	1.7	/	-3.5	38.1*	15.1*
Cc1ccc(C)c(N2CCN(C(=O)Cc3c(C(=O)O)[nH]c4ccc(Cl)cc34)CC2)c1	1.4	57.0*	-1.4	-3.7	2.7	63.8*	25.1*
Cc1cccc(OCCCC(=O)Nc2ccc(S(=O)(=O)Nc3onc(C)c3C)cc2)c1C	2.4	59.3*	-1.1	8.9	2.5	32.4	8.5*
Cc1ccccc1CN1CCCCC(NC(=O)c2ccc(F)cc2)C1=O (stereo unspecified)	1.8	0.3	-1.6	/	6.3	/	/
CCC(C)NS(=O)(=O)c1ccc2[nH]c(=O)oc2c1 (stereo unspecified)	-1.6	0.8	2.1	/	-1.6	/	/
O=S1(=O)C=CCN1Cc1cn(Cc2cccc(Cl)c2)nn1	1.6	0.3	-2.8	/	0.0	/	/
C[C@H](CO)N1C[C@H](C)[C@H](CN(C)Cc2ccc(C(=O)O)cc2)OCc2ccccc2-c2c(n(C)c3ccccc23)C1=O	-1.3	47.6*	0.8	-1.2	2.5	49.5*	13.9*
Nn1c(SCC(=O)Nc2nccs2)nnc1-c1cc(-c2ccc(Cl)cc2)n[nH]1	-4.8	7.4	3.6	/	-3.7	/	/
CC(NC(=O)COC(=O)c1cc(NS(=O)(=O)c2ccc(Cl)c([N+](=O)[O-])c2)ccc1O)C1CC2CCC1C2 (stereo unspecified)	1.6	44.1*	-28.6	-0.8	-28.8	58.1*	21.5*
COc1cc(C)c(/C=C/C(C)=C/C=C/C(C)=C/C(=O)O)c(C)c1C	2.3	46.6*	2.8	-7.8	-2.2	53.5*	17.4*
Cc1ccc(NC(=S)N(Cc2ccc(Br)cc2)Cc2ccc(C(=O)O)cc2)cc1C	-4.9	53.9*	5.7	7.7	-8.9	70.9*	31.1*	DNA CAG DR=i;dCAG TOPRO ctr=4.62*;rCAG binder-2=1.97*
CC(C)C[C@H]1CN([C@@H](Cc2ccccc2)CN2CCC[C@H]2CN2C(=O)C(=O)NC[C@@H]2Cc2ccccc2)C(=O)C(=O)N1CCc1ccccc1	1.9	3.8	-8.5	-2.6	3.0	/	/
O=C(CN1c2ccccc2Sc2ccccc21)NNC(=S)Nc1ccc(Cl)cc1	-7.2	61.7*	17.0	-2.3	22.9	64.6*	30.8*	DNA CAG DR=i
O=C(NN=Cc1c(F)cccc1F)c1ccccc1NS(=O)(=O)c1cccs1	-1.7	37.7*	2.8	8.8	-0.2	20.6	4.6*
O=C1c2ccc3c4c(ccc(c24)C(=O)N1c1ccc2ccccc2c1)CC3	-2.8	5.5	-9.0	3.9	-5.4	/	/
Cc1ccc2nc(-c3ccc(NC(=O)CSc4nnc(-c5cc(-c6ccc(F)cc6)n[nH]5)n4N)cc3)sc2c1	-0.7	6.0	-6.2	/	2.2	/	/
CCOc1ccc(NC(=S)NNC(=S)Nc2cccc(C(F)(F)F)c2)cc1	7.0	38.4*	2.5	-6.4	-1.3	54.7*	21.6*
COc1ccc(-c2n[nH]c(=S)n2/N=C/C=C\c2ccccc2OC)cc1	3.7	14.2	1.6	-0.3	-1.7	/	/
O=C(CSc1nc2ccccc2n1Cc1ccccc1Cl)N/N=C/c1ccccc1C(=O)O	5.0	38.8*	-9.7	0.3	-0.7	54.2*	15.6*
CCN1CCN(C(=S)Nc2cccc(C(F)(F)F)c2)CC1	-0.8	-1.1	2.8	2.7	-2.9	/	/
SMILES	PRMT1 inh	rCAG binder-1	SIAE inh	TCR-CD3 inh	ABHD4 inh	rCAG binder conf	dCAG dye counter	others
O=C(CSc1nnc(-c2ccc(Cl)cc2)n1-c1ccccc1)NN=Cc1c[nH]c2ccccc12	-6.7	12.6	11.5	/	-6.5	/	/
CC1CCCCC1C(=O)N1CCC(Oc2cccnc2)CC1 (stereo unspecified)	1.1	-0.7	2.2	/	0.2	/	/
CC1(C(=O)NS(=O)(=O)c2cccc(F)c2)CCN1C(=O)Cc1ccc(-c2ccccc2)cc1 (stereo unspecified)	5.2	50.7*	-8.3	0.1	-3.2	50.4*	14.6*
CCOc1cc(C(=O)Nc2ccc(S(=O)(=O)Nc3onc(C)c3C)cc2)cc(OCC)c1OCC	-1.2	46.1*	2.2	4.3	-0.7	51.8*	19.9*
COc1ccc(C2c3[nH]c4ccccc4c3C[C@H]3C(=O)N(c4ccccc4C(=O)N4CCC[C@H]4C(=O)O)C(=O)N23)cc1 (stereo partly specified)	-2.8	37.2*	0.4	6.1	-5.0	51.1*	16.4*
Cc1cc(C)c(C)c(S(=O)(=O)N2CCNCC2)c1C	4.1	-0.8	-1.2	-0.3	5.5	/	/
Cc1cc(C)cc(NC(=S)N(Cc2ccc(Br)cc2)Cc2ccc(C(=O)O)cc2)c1	-1.1	65.0*	-3.0	3.1	-1.2	68.0*	27.4*
c1ccc2[nH]c(CCCc3nc4ccccc4[nH]3)nc2c1	0.6	-1.0	5.2	4.0	2.4	/	/
O=C(/C=C/c1ccco1)Nc1ccccc1C(=O)O	17.3	18.6	-0.2	6.4	-0.4	/	/
COC(=O)C1CN(Cc2cn(Cc3ccccc3)nn2)CCS(=O)(=O)N1Cc1ccc(OC)cc1 (stereo unspecified)	-2.0	3.4	4.2	/	1.5	/	/
COc1ccccc1-n1c(SCC(=O)O)nc2c(sc(=S)n2-c2ccc(C)c(C)c2)c1=O	0.7	48.0*	-8.2	7.7	8.4	71.7*	33.3*	DNA CAG DR=>29.9
COc1cccc(NC(=O)Cc2cn(C)c3ccccc23)c1	-1.1	3.5	-0.3	-2.3	1.9	/	/
Cc1cccc(NC(=S)NNC(=O)c2cc3c(s2)CCC(C)C3)c1C (stereo unspecified)	-2.6	37.3*	-1.4	4.2	10.2	34.9*	11.8*
O=C(Nc1ccc(F)cc1)OCc1cn(Cc2c(F)cccc2F)nn1	-0.6	1.1	-1.9	/	2.5	/	/
